Calls of active or inactive are those of the source. The rule behind the calls is not given here.
How the values were obtained:
[1] = Inhibition of delta17 Arf1 using ARNO4M; conditions: read-out: Ki app
Procedure, shortened: (§1)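 [Δ17]Arf1 lacking its N-terminal helix, GDP-loaded, with the BFA-sensitised Sec7 domain of human ARNO (4 mutations). Inhibitor was preincubated 5 min, then GTP or mGTP was added. Apparent rate constants were fitted. Means ± SD of ≥3 independent experiments.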

[2] = system: HeLa; test: Dispersion of cis golgi marker KDEL in human HeLa cells at 100 uM for 2 hrs; type: functional, cell-based
Procedure, shortened: (§2)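 HeLa cells were exposed 2 h to 100 μM compound, with 0.5% DMSO as vehicle control, then fixed. Primary antibody was applied overnight at 4°C in PBS/0.25% BSA/0.01% Tween 20/0.01% saponin: TGN46 1:200, βCOP 1:100, KDEL receptor 1:500. Alexa 488 secondary was applied 20 min at room temperature. Marker localisation was imaged by confocal microscopy.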

[3] = system: HeLa; test: Dispersion of cis golgi marker betaCoP in human HeLa cells at 100 uM for 2 hrs; type: functional, cell-based; procedure, shortened: as §2
[4] = (§3) Inhibition of human Arf-GDP-ARNO complex at 100 uM by fluorescence anisotropy
Procedure, shortened: (§4)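 Alexa 488 N-terminally labelled [Δ17]Arf1-GDP was held at 10 nM and titrated by serial dilution of wild-type ARNO Sec7, starting at 400 μM, with or without 100 μM inhibitor.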

[5] = system: HeLa; test: Inhibition of endogenous Arf activation in human HeLa cells; type: cell-based
Procedure, shortened: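 Activation of endogenous Arf proteins in HeLa cells was measured by pull-down of GTP-loaded Arf through binding to the GGA3 effector.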

[6] = target: ADP-ribosylation factor 1 (Homo sapiens) (UniProt P84077); test: Reduction in nucleotide exchange on Arf1 using ARNO4M; procedure, shortened: as §1
[7] = system: HeLa; test: Dispersion of trans golgi marker TGN46 in human HeLa cells at 100 uM for 2 hrs; type: functional, cell-based; procedure, shortened: as §2
[8] = system: MDCK; test: Inhibition of rate of migration in MDCK cells expressing wild type ARNO; type: functional, cell-based; conditions: Canis lupus familiaris
Procedure, shortened: (§5)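 MDCK cells carrying tetracycline-repressible myc-wt-ARNO were grown as monolayers on collagen I and scratch-wounded. Cells were kept in MEM/5% FBS with or without compound. Doxycycline at 20 ng/ml repressed the transgene (endogenous ARNO only); without it, wt-ARNO was expressed. Wound closure was imaged every 5 min for 16 h at 37°C. Rate (μm2/h) was taken from hourly area increments over 8 h. Means ± SD of ≥3 experiments.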

[9] = system: MDCK; test: Increase in rate of migration of MDCK cells expressing wild type ARNO relative to non-induced wild type ARNO cells; type: functional, Canis lupus familiaris
Procedure, shortened: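 MDCK cells stably carrying N-terminal c-myc wt-ARNO under a tetracycline-repressible transactivator, grown on collagen I (3 μg/ml). Confluent monolayers were scratch-wounded, then kept in MEM/5% FBS with 20 ng/ml doxycycline (repressed) or without it (induced). Time-lapse imaging every 5 min for 16 h at 37°C, 5% CO2. Wound-area rate (μm2/h) was taken over 1-h intervals for 8 h; mean ± SD, ≥3 experiments.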

[10] = Inhibition of delta14 Arf5 activation stimulated by Sec7 domain of BIG1
[11] = Inhibition of delta17 Arf1 activation stimulated by Sec7 domain of BIG1
[12] = Inhibition of mGTP/GTP exchange on delta17 Arf1 at 150 uM
[13] = target: ADP-ribosylation factor 5 (Homo sapiens) (UniProt P84085); test: Inhibition of ARNO-stimulated nucleotide exchange of Arf5
Procedure, shortened: (§6)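 GDP-loaded Arf isoforms truncated of the N-terminal helix (1 μM) with 50 nM Sec7 GEF. Runs were done with or without 150 μM inhibitor, preincubated 5 min, at 37°C in Tris pH 8/NaCl/MgCl2/2-mercaptoethanol buffer. Reaction was started with 2 μM mGTP and nucleotide exchange followed by time-resolved fluorescence.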

[14] = Inhibition of mGDP/GTP exchange on delta17 Arf1 at 150 uM
[15] = organism: Homo sapiens; test: Effect on activation of human RhoA/Gef337 at 150 uM
Procedure, shortened: (§7)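 Specificity panel: each small GTPase (1 μM, GST-fused RhoG or RhoA) with its GEF (50 nM; DH1 domain of TRIO or DH domain of GEF337), with or without 150 μM inhibitor. Exchange started with 2 μM mGTP and followed by time-resolved fluorescence.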

[16] = target: ADP-ribosylation factor 1 (Homo sapiens) (UniProt P84077); test: Inhibition of ARNO-stimulated nucleotide exchange of Arf1; procedure, shortened: as §6
[17] = target: ADP-ribosylation factor 6 (Homo sapiens) (UniProt P62330); test: Inhibition of ARNO-stimulated nucleotide exchange of Arf6; procedure, shortened: as §6
[18] = organism: Homo sapiens; test: as §3; procedure, shortened: as §4
[19] = system: MDCK; test: Inhibition of rate of migration of MDCK cells expressing endogenous levels of ARNO; type: functional, cell-based; conditions: Canis lupus familiaris; procedure, shortened: as §5
[20] = Inhibition of GTP binding to Arf-ARNO complex
Procedure, shortened: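 Nucleotide-free Arf1/ARNO complex made by removing GDP with alkaline phosphatase (20 units) plus 2 mM EDTA. GTP binding to the complex (0.2 μM) started with 1 μM mGTP, with or without 150 μM inhibitor. Mant fluorescence read at 37°C in Tris pH 8 buffer with MgCl2; mean ± SD of ≥3 experiments.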

[21] = organism: Homo sapiens; test: Effect on activation of human RhoG/TriD1 at 150 uM; procedure, shortened: as §7

ADP-ribosylation factor 1 (Homo sapiens), sequence (P84077 whole entry): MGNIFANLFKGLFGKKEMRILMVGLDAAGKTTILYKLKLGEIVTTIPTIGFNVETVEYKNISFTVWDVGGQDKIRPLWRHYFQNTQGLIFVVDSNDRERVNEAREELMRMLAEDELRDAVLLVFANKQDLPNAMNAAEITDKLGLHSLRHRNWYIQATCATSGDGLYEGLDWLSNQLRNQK
ADP-ribosylation factor 5 (Homo sapiens), sequence (P84085 whole entry, the tested form may be a part, canonical isoform): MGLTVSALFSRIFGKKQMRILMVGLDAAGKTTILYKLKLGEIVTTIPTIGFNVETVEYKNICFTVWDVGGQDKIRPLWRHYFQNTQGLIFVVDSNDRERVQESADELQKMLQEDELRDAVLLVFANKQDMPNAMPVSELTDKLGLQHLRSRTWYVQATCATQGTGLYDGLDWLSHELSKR
ADP-ribosylation factor 6 (Homo sapiens), sequence (P62330 whole entry): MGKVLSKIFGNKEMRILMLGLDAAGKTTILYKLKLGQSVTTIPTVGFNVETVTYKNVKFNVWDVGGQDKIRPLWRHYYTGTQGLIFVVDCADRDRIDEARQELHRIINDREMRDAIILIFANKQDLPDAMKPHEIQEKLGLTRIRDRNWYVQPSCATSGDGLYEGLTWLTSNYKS

C[C@H]1CCC/C=C/[C@@H]2C[C@H](O)C[C@H]2[C@H](O)/C=C/C(=O)O1 [BREFELDIN A]
Ki [1]: 15 µM
Activity [2]: Active
Activity [3]: Active
Kd [4]: 8.6 µM

O=[N+]([O-])c1ccc(Nc2c([N+](=O)[O-])ccc3c2=NC2(CCCCC2)N=3)cc1
Activity [5]: Active
Kapp [6]: 0.0078 s⁻¹
Activity [7]: Active
Activity [8]: Active
Activity [9]: 54%
Activity [10]: Active
Activity [11]: Active
Kapp [12]: 0.0005 s⁻¹
Activity [13]: Active
Kapp [14]: 0.0004 s⁻¹
Activity [15]: 0.0028 s⁻¹
Activity [16]: Active
Activity [17]: inactive
Activity [2]: Active
Activity [3]: Active
Activity [18]: inactive
Activity [19]: Active
Kapp [20]: 0.085 s⁻¹
Activity [21]: 0.003 s⁻¹

Source: ChEMBL document CHEMBL1142234, “Structure-based discovery of an inhibitor of Arf activation by Sec7 domains through targeting of protein-protein complexes” (Proc Natl Acad Sci U S A, 2007)
